Measured values from PubChem BioAssay.
Calls of active or inactive are those of the source.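 The calls were made as follows, unless noted: active = fluorescence slope after compound addition differing from the mean of all screened samples at 99.7% confidence, in either direction; inactive = the rest.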

Tests used:
[1] = inhibitors of TNFa-induced NFkB p65 translocation, primary screen, imaging, HUVEC, MLSMR starter and 10KST1 sets (AID 438;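 active = inhibition above 20% together with a positive visual image hit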;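 also: compound added about 3h40 before a 20 min TNFalpha stimulation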;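 as to inhibition: signal is the nuclear over cytoplasmic p65 intensity ratio per well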); conditions: HUVEC TNFa-induced p65 nuclear translocation; cell count: measured here: nuclei count (cytotoxicity indicator), at 2.08 µM; inhibition: at 2 µM, stronger effect = higher value, 0% TNFa-plus-vehicle, 100% no-TNFa wells
[2] = reduction of polyQ htt aggregates in cells – imaging, exon1htt(103Q)mCFP cells, high-content imaging, primary screen (AID 483;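 active = visual image review flags a hit and inhibition of aggregation exceeds 20%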;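 also: compound exposure lasted 3 days before fixation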;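 as to nuclei count: percent of the per-plate median nuclei count of sample wells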); conditions: exon1htt(103Q)mCFP cell line, aggregate imaging, at 2 µM; inhibition of aggregation: stronger effect = higher value; nuclei count: measured here: cell count, toxicity
[3] = endothelial E-selectin expression blockers – imaging, HUVEC, immunofluorescence, MLSMR starter and 10KST1 sets, primary screen (AID 487;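 active = visually confirmed hit in the image check and inhibition above 20%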;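 as to inhibition: signal is fraction of cell area covered by stained E-selectin grains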;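 as to nuclei count: 100% = median nuclei count of all wells on the same plate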); conditions: HUVEC TNFalpha-induced E-selectin immunofluorescence imaging, at 2 µM; inhibition: stronger effect = higher value; nuclei count: measured here: cell number, toxicity
[4] = biological target: Voltage-gated potassium channel subunit beta-2 (Rattus norvegicus) (UniProt P62483); experiment: inhibitors of rat Kvbeta2 reductase activity – biochemical, NADPH fluorescence, primary screen (AID 622;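 active = fluorescence slope higher than the sample average by over 3 SD, cut at about -0.22 in these data, passing the limit was not always enough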;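 also: slope of raw intensity against log time taken from 70 to 1610 s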); conditions: recombinant KvBeta, 4-cyanobenzaldehyde reduction, at 10 µM, stronger effect = higher value
Voltage-gated potassium channel subunit beta-2 (Rattus norvegicus), sequence (P62483 whole entry, looked up): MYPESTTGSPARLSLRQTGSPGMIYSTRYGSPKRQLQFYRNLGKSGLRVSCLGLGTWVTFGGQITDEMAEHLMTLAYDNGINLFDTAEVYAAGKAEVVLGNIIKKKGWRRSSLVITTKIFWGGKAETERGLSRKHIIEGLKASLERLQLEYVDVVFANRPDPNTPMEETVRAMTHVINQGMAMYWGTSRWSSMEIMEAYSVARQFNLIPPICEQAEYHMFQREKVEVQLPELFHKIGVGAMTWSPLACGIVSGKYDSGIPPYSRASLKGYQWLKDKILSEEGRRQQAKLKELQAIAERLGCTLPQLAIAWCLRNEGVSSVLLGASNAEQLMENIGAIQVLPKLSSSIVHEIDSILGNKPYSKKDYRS

[5] = biological target: Voltage-gated potassium channel subunit beta-2 (Rattus norvegicus) (UniProt P62483); experiment: enhancers of rat Kvbeta2 NADPH turnover – biochemical, NADPH fluorescence, primary screen (AID 623;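 active = NADPH fluorescence slope more negative than the mean of all samples by about 3 SD, 99.7% confidence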;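 also: fluorescence intensity change per second fitted from 20 to 320 s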); conditions: Recombinant KvBeta, NADPH fluorescence decrease slope, 10 min; at 10 µM; stronger effect = lower value
[6] = biological target: Alpha-2C adrenergic receptor (Homo sapiens) (UniProt P18825); experiment: compounds altering alpha2C-coupled GIRK flux – cell-based, HEK293 alpha2C/GIRK1/2, thallium flux, primary screen (AID 624); conditions: thallium flux BTC fluorescence, at 10 µM, actives lie on both sides;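 also: slope of fluorescence ratio to pre-addition baseline per second over 15 to 24 s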
Alpha-2C adrenergic receptor (Homo sapiens), sequence (P18825 whole entry, looked up): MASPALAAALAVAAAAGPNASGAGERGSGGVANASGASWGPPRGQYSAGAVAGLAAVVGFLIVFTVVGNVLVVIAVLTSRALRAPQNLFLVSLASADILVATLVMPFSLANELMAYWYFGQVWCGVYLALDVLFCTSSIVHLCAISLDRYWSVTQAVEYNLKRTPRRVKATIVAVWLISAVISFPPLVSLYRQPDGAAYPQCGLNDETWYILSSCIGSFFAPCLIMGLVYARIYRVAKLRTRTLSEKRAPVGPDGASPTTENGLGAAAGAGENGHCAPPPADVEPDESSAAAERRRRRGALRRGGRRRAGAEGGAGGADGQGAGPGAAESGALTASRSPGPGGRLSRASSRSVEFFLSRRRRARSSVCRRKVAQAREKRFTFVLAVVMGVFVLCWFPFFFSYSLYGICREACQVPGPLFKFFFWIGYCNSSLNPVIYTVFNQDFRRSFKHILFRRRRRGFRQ

[7] = inhibitors of larval lipid processing in zebrafish, primary screen, whole organism, PED6 fluorescence, gall bladder and intestine (AID 686;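 active = a full or partial loss of lipid-probe fluorescence in the fish gall bladder, intestine or both, judged by eye; inactive = no fluorescence loss, or compound toxic to the fish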;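 also: larvae 5 to 7 days old with five fish per well; signal comes from phospholipase A2 cleavage of quenched PED6 carried via bile; overnight exposure to compound and PED6 before scoring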); conditions: Zebrafish larvae PED6 lipid processing, fluorescence scoring; screened at 20 µM (by protocol)
Summary of the method: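 Doses: 20 µM single dose. Test system: live zebrafish larvae aged 5-7 days, whole organism. Quantity: five larvae per well. Measured by: By-eye fluorescence microscopy. Reagent: ingested quenched lipid PED6 at 100 nM. Read-out: visual per-well fluorescence inhibition score. Times: overnight exposure of larvae to compound plus PED6.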

[8] = blockers of RIG-like receptor reporter activation – cell-based, Sendai virus stimulus, luciferase, 10K MLSCN set, TLR/RLR signaling modifier project, primary screen (AID 602276;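 active = inhibition at or above 50% at 10 µM; inactive = inhibition below 50%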;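 also: firefly luciferase from ISG56 promoter only with Renilla not read in this screen; 0% = Sendai virus plus DMSO and 100% = medium plus DMSO without virus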); conditions: HEK293 RL24 IRF3 luciferase reporter, at 10 µM, stronger effect = higher value
[9] = TLR3 IRF3 reporter activation blockers – cell-based, poly I:C stimulus, luciferase, 10K MLSCN set, primary screen (AID 602277;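 active = inhibition of the reporter signal at or above 50%; inactive = inhibition below 50%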); conditions: HEK293-TLR3 RL24 IRF3 luciferase reporter, at 10 µM, stronger effect = higher value

Row | Structure (SMILES) | cell count [1] | inhibition [1] | inhibition of aggregation [2] | nuclei count [2] | inhibition [3] | nuclei count [3] | fluorescence slope [4] | NADPH fluorescence slope [5] | slope [6] | outcome [7] | inhibition [8] | inhibition [9]
1 | O=C(c1cnn2c(C(F)F)cc(-c3ccccc3)nc12)N1CCN2CCCC2C1 (stereo not given) | 223 | -3.7% (inactive) | 13% (inactive) | 100% | -87.1% (inactive) | 129% | -0.251 (inactive) | -1.6e-05 (inactive) | 0.00468 (inactive) | inactive | 15.8% (inactive) | 32.7% (inactive)
2 | CCCn1nnc(NCc2ccc(OCc3cccs3)c(OC)c2)n1 | 226 | -5.8% (inactive) | 7.5% (inactive) | 90% | -51.4% (inactive) | 99% | -0.467 (inactive) | -3.7e-05 (inactive) | 0.00561 (inactive) | inactive | 8.88% (inactive) | 6.19% (inactive)
3 | COc1ccc(/C=N/n2c(SC)nnc2-c2ccccc2)cc1C | 384 | -0.9% (inactive) | 6.2% (inactive) | 103% | -68.1% (inactive) | 117% | -0.384 (inactive) | -2e-05 (inactive) | 0.00536 (inactive) | inactive | 2.46% (inactive) | -2.96% (inactive)
4 | Cc1cc(=O)n2[nH]c(-c3ccc(Cl)cc3)cc2n1 | 540 | -2.9% (inactive) | 0% (inactive) | 87.6% | 46.6% (inactive) | 69.3% | -0.42 (inactive) | -3.9e-05 (inactive) | 0.0052 (inactive) | inactive | -16.8% (inactive) | -40.2% (inactive)
5 | O=P(CCNCc1ccco1)(c1ccccc1)c1ccccc1 | 322 | 9.5% (inactive) | -14.2% (inactive) | 107% | 1.5% (inactive) | 112% | -0.382 (inactive) | -2.4e-05 (inactive) | 0.00716 (inactive) | inactive | 139% (active) | 91.3% (active)
6 | CCOc1ccccc1C(=O)Nn1c(C2CCC2)nc2ccccc2c1=O | 292 | -14% (inactive) | -21.7% (inactive) | 7.3% | -38.2% (inactive) | 98.8% | -0.467 (inactive) | -5.5e-05 (inactive) | 0.00459 (inactive) | inactive | 20.9% (inactive) | 37.7% (inactive)
7 | Cn1c(CN2CCCCC2)nc2cc(NC(=O)c3ccccc3)ccc21 | 435 | -0.8% (inactive) | 3.4% (inactive) | 85.3% | 2.3% (inactive) | 92.4% | -0.438 (inactive) | -9.5e-07 (inactive) | 0.00451 (inactive) | inactive | -17.4% (inactive) | 98.6% (active)
8 | COC(=O)c1ccccc1NC(=O)CN1CCC(n2nnc3cc(F)ccc32)CC1 | 488 | 6% (inactive) | -5.5% (inactive) | 103% | 35% (inactive) | 91.3% | -0.453 (inactive) | -4.1e-05 (inactive) | 0.00532 (inactive) | inactive | 15.8% (inactive) | 25.9% (inactive)
9 | O=C(COC(=O)CCOc1ccccc1)Nc1ccc(Cl)cn1 | 723 | 5.7% (inactive) | -12.2% (inactive) | 101% | 35.5% (inactive) | 88.1% | -0.489 (inactive) | -1.8e-05 (inactive) | 0.00492 (inactive) | inactive | 5.25% (inactive) | 8.02% (inactive)
10 | O=C(Nc1ccc2c(c1)OCCO2)C1CCN(C(=O)c2ccc(F)cc2)CC1 | 397 | 4.1% (inactive) | -5.3% (inactive) | 96.2% | -14% (inactive) | 117% | -0.368 (inactive) | -7.6e-05 (inactive) | 0.00511 (inactive) | inactive | -6.3% (inactive) | -44.3% (inactive)
11 | COc1ccc(C(=O)CSc2nnc(-c3ccc(C)cc3)o2)cc1 | 419 | 11.2% (inactive) | -14.9% (inactive) | 109% | -69.4% (inactive) | 112% | -0.371 (inactive) | -1.3e-05 (inactive) | 0.00862 (inactive) | inactive | -16.3% (inactive) | -18.5% (inactive)
12 | COc1ccc(S(=O)(=O)Nc2ccc(Cl)cn2)c(C)c1C | 482 | -29.6% (inactive) | -3.5% (inactive) | 62% | -46.8% (inactive) | 98.5% | -0.387 (inactive) | -4.6e-05 (inactive) | 0.00866 (inactive) | inactive | 11.2% (inactive) | 1.09% (inactive)
13 | CN(C)c1ccc(NC(=O)Nc2cccc(Cl)c2)cc1 | 387 | 2.3% (inactive) | 1.1% (inactive) | 106% | -10% (inactive) | 109% | -0.436 (inactive) | -3.6e-05 (inactive) | 0.00643 (inactive) | inactive | -43.6% (inactive) | -104% (inactive)
14 | CCOC(=O)C1=C(c2ccccc2)N2CCS(=O)(=O)N=C2S1 | 531 | 0.5% (inactive) | -5.8% (inactive) | 105% | -98.9% (inactive) | 108% | -0.271 (inactive) | -1e-05 (inactive) | 0.0047 (inactive) | inactive | 16.1% (inactive) | 20.5% (inactive)
15 | Clc1ccc(Cl)c(-c2nn3c(Cn4cnc5ccccc54)nnc3s2)c1 | 566 | 15.8% (inactive) | -6.5% (inactive) | 102% | -91.4% (inactive) | 121% | -0.446 (inactive) | -3.8e-05 (inactive) | 0.00462 (inactive) | inactive | 13.6% (inactive) | 13.1% (inactive)
16 | CCCc1cc(N2CCCC2)n2nc(C)c(-c3ccccc3)c2n1 | 531 | -11% (inactive) | -13.4% (inactive) | 112% | -22.9% (inactive) | 122% | -0.118 (inactive) | 9.3e-07 (inactive) | 0.00457 (inactive) | inactive | 14% (inactive) | -0.253% (inactive)
17 | O=C(Nc1ccc2oc(=O)ccc2c1)c1cccnc1 | 423 | 7.5% (inactive) | 4% (inactive) | 90.8% | 1.2% (inactive) | 91.9% | -0.434 (inactive) | -8.3e-06 (inactive) | 0.00437 (inactive) | inactive | 6.9% (inactive) | 0.246% (inactive)
18 | CCOC(=O)c1cc(-c2ccccc2)sc1N | 389 | -0.7% (inactive) | 3.4% (inactive) | 102% | -104% (inactive) | 107% | -0.351 (inactive) | -2e-05 (inactive) | 0.0052 (inactive) | inactive | -40.8% (inactive) | -102% (inactive)
19 | COc1ccc(Cl)cc1N1CCN(CCNC(=O)Nc2ccccc2C)CC1 | 353 | 0.6% (inactive) | -3.4% (inactive) | 108% | -3.8% (inactive) | 111% | -0.452 (inactive) | -1.3e-05 (inactive) | 0.00435 (inactive) | inactive | 21.9% (inactive) | 8.13% (inactive)
20 | CNC(=O)OC(C)CNS(=O)(=O)c1ccc(C)cc1 (stereo not given) | 441 | 9.8% (inactive) | 5.2% (inactive) | 103% | -36.3% (inactive) | 118% | -0.433 (inactive) | -4.1e-05 (inactive) | 0.00412 (inactive) | inactive | 19.5% (inactive) | 17.5% (inactive)
